Results as given in PubChem BioAssay AID775 (SRMLSC, 2007).
Among all 130,000 compounds or so, about 900 (0.69%) were called active. This is one part of a sample in which actives are shown more often than they occur.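 Rule for the calls: active = inhibition above a set limit, placed 3 SD over the median of all compounds (cut at about 26% in these data); inactive = the rest.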

Experiment: compounds extending yeast replicative lifespan, primary screen, S. cerevisiae, OD615 (AID 775);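 note: 0% = nicotinamide-treated wells and 100% = cells grown without nicotinamide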
Conditions: S. cerevisiae growth with nicotinamide, at 10 µM, stronger effect = higher value, deaD strain in restrictive glucose medium
Procedure, shortened: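 Test system: DeaD-strain S. cerevisiae / Buffer or medium: restrictive glucose medium / Also added: nicotinamide 1.5 mM / Doses: one concentration, 10 µM, DMSO 0.25% / Schedule: 48 h at 30 °C / Signal: OD615 measurement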

SMILES | inhibition of the nicotinamide effect
CNC(=S)N1CCN(c2ccccn2)CC1 | 1.57% (inactive)
Cc1cc(/C=C2/NC(=O)NC2=O)c(C)n1-c1cccnc1 | -0.65% (inactive)
O=C(NCC1CCCO1)c1ccc2ccccc2n1 (configuration not stated) | -8.01% (inactive)
Cc1cc(Cl)ccc1NC(=S)NCCCN1CCCC1=O | 3.7% (inactive)
O=C(CN1C2=NCCN2c2ccccc21)c1cccs1 | 0.42% (inactive)
CCCn1c(=O)c(-c2ccccc2)c(O)c2ccccc21 | 3.34% (inactive)
O=C(COC(=O)c1cc(=O)[nH]c2ccccc12)Nc1nc(-c2cccc(Br)c2)cs1 | -0.45% (inactive)
CC(C)CNC(=S)NC(=O)c1ccc(Cl)cc1 | -5.06% (inactive)
CCOc1ncccc1C(=O)N(C)CC(=O)Nc1ccc(F)cc1 | 0.31% (inactive)
O=C(COC(=O)/C=C/c1nc2ccccc2s1)Nc1ccccc1Oc1ccccc1 | -1.04% (inactive)
CCN(CC(=O)NCCc1ccccc1)S(=O)(=O)c1ccc(C)cc1 | 5.67% (inactive)
Cc1ccc2c(CC(=O)NCc3cccs3)coc2c1 | -1.73% (inactive)
Cc1ccc(CC(=O)Nc2ccc(OC(F)F)c(Cl)c2)cc1C | 0.1% (inactive)
CCOc1ccccc1/C=c1\sc2nc(-c3ccco3)nn2c1=O | 21.5% (inactive)
O=C1/C(=C\c2cccnc2)CN(Cc2ccccc2)C/C1=C\c1cccnc1 | 54.9% (active)
COc1ccc(/C=N/NC(=O)c2ccc(Cl)cc2)cc1COC(C)=O | -4.25% (inactive)
O=C(/C=C/c1ccc([N+](=O)[O-])cc1)NCCSCc1ccco1 | -1.15% (inactive)
CCOC(=O)c1c(NC(=O)Cn2nc(C(F)(F)F)cc2C)sc2c1CCC2 | -3.99% (inactive)
CC(C)C(C)(C#N)NC(=O)CSc1nc2scc(-c3ccccc3)c2c(=O)[nH]1 (configuration not stated) | 7.12% (inactive)
CCN1CCN(C(c2cccnc2)c2cc(Cl)c3cccnc3c2O)CC1 (configuration not stated) | 30.4% (active)
CNC(=O)/C(C#N)=C/c1c(F)cccc1Cl | 43.1% (active)
COC(=O)c1ccccc1SC1CC(=O)N(c2cccc(C)c2)C1=O (configuration not stated) | -3.77% (inactive)
CCOC(=O)N1CCN(C(c2cccnc2)c2ccc3cccnc3c2O)CC1 (configuration not stated) | -7.28% (inactive)
Cc1cccc(N2C(=O)SC(SC(=Nc3ccccc3)Nc3ccccc3)C2=O)c1 (configuration not stated) | 7.31% (inactive)
COC(=O)/C(C#N)=C/c1occc1C | -5.74% (inactive)

SMILES | inhibition of the nicotinamide effect
N#C/C(=C\c1ccccc1C(F)(F)F)C(=O)Nc1ccccc1F | 6.56% (inactive)
COc1cc(/C=N\NC(=O)c2nonc2N)c(OC)cc1Br | 5.5% (inactive)
CC(C)Cc1nn2c(=O)cc(O)nc2s1 | 47.1% (active)
Cc1nc2c(C(=O)NCc3cccs3)cnn2c(C)c1Cc1ccc(F)cc1 | 7.32% (inactive)
COc1cc(C(=O)NNC(=O)c2ccc(S(=O)(=O)N3CCCCC3)cc2)cc(OC)c1OC | -0.56% (inactive)
COc1ccc(-c2cc(C(F)(F)F)nc(SCC(=O)Nc3ccc4c(c3)OCO4)n2)cc1OC | 3.91% (inactive)
CCOC(=O)NN1C(=O)c2ccccc2NC1c1cccc(O)c1 (configuration not stated) | -1.57% (inactive)
Cc1ccc(NN=C2C(=O)OC(C)(C)OC2=O)c(C)c1 | -2.15% (inactive)
CCOc1ccc(S(=O)(=O)N(CC(=O)O)c2ccccc2)cc1 | -6.31% (inactive)
Cc1cc(/C=C(/C#N)C(=O)Nc2ccc(Cl)cc2)c(C)n1-c1cccnc1 | 0.59% (inactive)
O=C(CCCN1C(=O)/C(=C/c2ccco2)SC1=S)Nc1ccccc1 | 4.28% (inactive)
C/C(=N/NC(=O)c1ccc(Br)o1)c1ccc(C)o1 | -2.27% (inactive)
Cc1cc(Cl)ccc1OCCCC(=O)NCc1ccncc1 | 1.85% (inactive)
CC(CC(=O)N1CCN(c2ccccc2)CC1)c1ccccc1 (configuration not stated) | -11.3% (inactive)
CC1Cc2ccccc2N1C(=O)Cn1cnc2ccccc2c1=O (configuration not stated) | 55.5% (active)
Cc1cc(C(=O)NNC(=S)Nc2ccccc2C)cs1 | 4.51% (inactive)
Cc1ccc(C(=O)OC2=CC(=O)CC(C)(C)C2)cc1 | 72.5% (active)
CCOC(=O)c1c(NC(=O)C2(C)Cc3ccccc3C(=O)O2)sc2c1CCCC2 (configuration not stated) | 1.18% (inactive)
COc1ccc(COC(=O)N/N=C(\C)CC(=O)Nc2ccc(Cl)cc2)cc1 | -3.92% (inactive)
NS(=O)(=O)c1ccc(CCNC(=S)Nc2ccc(S(N)(=O)=O)cc2)cc1 | 1.53% (inactive)
Cc1nnc(C)n1/N=C/c1ccc(C(C)C)cc1 | 1.31% (inactive)
Cn1c(=O)c(Sc2ccc(Cl)cc2)c(O)c2ccccc21 | 29.7% (active)
COc1ccc(/C=C(/CC(=O)Nc2ccc(C)cc2)c2nc3ccccc3s2)cc1 | -0.84% (inactive)
Cc1cccc(NC(=S)Nc2ccc3cn[nH]c3c2)c1 | 3.23% (inactive)
COc1ccc(-c2cc(C(F)(F)F)nc(S(C)(=O)=O)n2)cc1OC | 48.9% (active)

SMILES | inhibition of the nicotinamide effect
O=C(Nc1ccc2ccccc2c1)/C(=C/c1cccc(Br)c1)NC(=O)c1ccco1 | -1.18% (inactive)
O=C(/C=C/Sc1ncn[nH]1)c1ccc(Cl)cc1 | 44.7% (active)
Cn1cccc1/C=C1\SC(=S)N(NC(=O)c2ccc(Cl)cc2)C1=O | 3.79% (inactive)
O=C(CS(=O)(=O)Cc1ccccc1)NCC1CCCO1 (configuration not stated) | 46.3% (active)
O=C(NCc1ccccc1Cl)C1CCC(CNc2c(N3CCCCC3)c(=O)c2=O)CC1 (configuration not stated) | 3.91% (inactive)
O=C(/C=C/NCc1ccc(F)cc1)c1ccccc1 | 26.6% (active)
Cc1nnc(-c2ccc(Oc3ccc(C)c(C)c3)c([N+](=O)[O-])c2)o1 | -6.06% (inactive)
CC1(c2ccccc2)CC(C)(C)N(C(=O)c2cc([N+](=O)[O-])cc([N+](=O)[O-])c2)c2ccccc21 (configuration not stated) | -0.09% (inactive)
Cc1ccc(SCCC(=O)NC(C(C)C)C(C)C)cc1 | 1.38% (inactive)
O=C(NC(=O)c1ccccc1)NC(=O)c1ccccc1 | -15.8% (inactive)
O=C(NCCOCc1ccc(Cl)cc1)c1ncn[nH]1 | 1.27% (inactive)
O=C1CCCC(O)=C1N=Nc1ccc2ncsc2c1 | -3.17% (inactive)
Oc1ccc(Br)cc1C=Nc1ccc2[nH]ncc2c1 | 40.4% (active)
COc1ccc(-n2c(C)cc(C(=O)COC(=O)c3cc(OC)c(OC)cc3NC(=O)c3cccs3)c2C)cc1 | 1.08% (inactive)
COC(=O)c1ccccc1OCC(=O)N1CCN(c2ccc(Cl)cc2)CC1 | -19.3% (inactive)
O=C(Cc1coc2ccc3ccccc3c12)NCc1cccs1 | -1.99% (inactive)
Cc1ccc(-c2nnc(SCC(=O)N/N=C/c3cccs3)n2-c2ccc(C)cc2)cc1 | -1.13% (inactive)
CC(Sc1nc(-c2ccccc2)cc(C(F)(F)F)n1)C(=O)Nc1ccc2c(c1)OCO2 (configuration not stated) | -1.2% (inactive)
Cc1cccc(NC(=O)/C=C/c2ccc3c(c2)OCO3)n1 | -5.25% (inactive)
COc1cc(OC)c(-n2c(C)cc(C=O)c2C)cc1Cl | 39.8% (active)
O=C(O)c1cccc2c1C(=O)N(C1CCCCC1)C2 | 63.7% (active)
O=c1nc2s/c(=C\c3ccco3)c(=O)n2nc1Cc1ccccc1 | 26.9% (active)
O=C(c1cccc(S(=O)(=O)N2CCOCC2)c1)N1CCOCC1 | 4.86% (inactive)
CC(=C1C(=O)c2ccccc2C1=O)N1CCN(c2ccccn2)CC1 | 54.4% (active)
COCC(C)N=CC1=C(O)CC(C)(C)CC1=O (configuration not stated) | -1.64% (inactive)

SMILES | inhibition of the nicotinamide effect
Cc1ccc(C(=O)OCc2nc(N)nc(Nc3ccccc3C)n2)cc1 | -3.73% (inactive)
O=C(O)C1CC(=O)N(Cc2cccnc2)C1 (configuration not stated) | -1.28% (inactive)
CC(=O)Nc1ccc(S(=O)(=O)NC2(C(F)(F)F)C(=O)Nc3c2c(=O)[nH]c(=O)n3Cc2ccccc2)cc1 (configuration not stated) | 2.33% (inactive)
C/C(=N/NC(=O)CSc1ccccn1)c1ccc([N+](=O)[O-])cc1 | 1.62% (inactive)
Cc1cc(C=O)c(C)n1-c1ccc(NC2CCCCC2)c([N+](=O)[O-])c1 | -25.3% (inactive)
CCCCN(CC)C(=O)c1ccc2c(c1)OCO2 | -2.79% (inactive)
Cc1ccc(NC(=O)CCC(=O)N/N=C/c2ccco2)c(C)c1 | 0.43% (inactive)
O=C(CCCO)N/N=C/c1cc(Br)ccc1O | 25% (inactive)
CCC(NC(=O)c1ccccc1NC(=O)c1ccccc1)C(=O)NNC(=O)CSc1nc2ccccc2o1 (configuration not stated) | -3.91% (inactive)
CC(C)(C)c1ccc(/C=C/C(=O)Nc2ncccn2)cc1 | -2% (inactive)
Cc1[nH]c2ccccc2c1/C=N\NC(=O)Cn1nnc(-c2ccccc2)n1 | 1.83% (inactive)
O=C(N/N=C/c1ccccn1)C12CC3CC(CC(C3)C1)C2 | 3.48% (inactive)
CC1CC(C)CN(S(=O)(=O)c2cccc(C(=O)N3C(=O)c4cccc(N)c4C3=O)c2)C1 (configuration not stated) | 86.5% (active)
Cn1cc([N+](=O)[O-])c(C(=O)Nc2cnn(Cc3ccc(F)cc3)c2)n1 | 10.4% (inactive)
CC(C)(C)c1ccc(C(=O)CSc2ncn[nH]2)cc1 | -10.2% (inactive)
CCCc1cc(=O)[nH]c(SCc2cc(=O)oc3c(C)c(C)ccc23)n1 | 4.9% (inactive)
COc1ccc(C(CC(=O)c2ccccc2)S(=O)(=O)c2ccccc2)cc1 (configuration not stated) | -1.04% (inactive)
CN(C)C(CNC(=O)c1ccc(S(=O)(=O)NCc2ccco2)cc1)c1ccccc1 (configuration not stated) | 3.63% (inactive)
NS(=O)(=O)c1ccc(CNC(=O)c2ccc(Cl)cc2[N+](=O)[O-])cc1 | 3.9% (inactive)
N#Cc1ccc(N2Cc3ccccc3/C2=N/C(=O)Nc2ccc(Cl)cc2)cc1 | -2.85% (inactive)
CCCN1Cc2cccc(C(=O)NCc3ccccc3)c2C1=O | -14.6% (inactive)
Cc1csc(NC(=S)Nc2cccc(Cl)c2)n1 | -1.45% (inactive)
